Twelve compounds from ChEMBL document CHEMBL1155878, “Substituted 6-phenyl-2-naphthols. Potent and selective nonsteroidal inhibitors of 17beta-hydroxysteroid dehydrogenase type 1 (17beta-HSD1): design, synthesis, biological evaluation, and pharmacokinetics” (J Med Chem, 2008) can be followed below.

In general, inhibition refers to the drop in the measured response relative to a control, in per cent. What is called IC50 is the midpoint of a concentration-inhibition curve. For orientation: AUC(0-inf) means total exposure, with the tail of the curve extrapolated. A high value points to more exposure. For orientation: Tmax means the time at which the peak concentration occurs. In general, AUC(0-t) refers to exposure summed from dosing to a finite time, without extrapolation to infinity. High values mean more exposure, low ones less exposure. In general, Cmax refers to the maximum level reached in the sampled fluid or tissue. By half-life is commonly meant the time in which the quantity being followed falls by half. Read a low half-life as rapid decline.

Active and inactive are the calls of the source. No cut-off for these calls is given here.

For series [1], the target named is T1, 17-beta-hydroxysteroid dehydrogenase type 1 (Homo sapiens) (UniProt P14061).
T1 sequence (whole entry): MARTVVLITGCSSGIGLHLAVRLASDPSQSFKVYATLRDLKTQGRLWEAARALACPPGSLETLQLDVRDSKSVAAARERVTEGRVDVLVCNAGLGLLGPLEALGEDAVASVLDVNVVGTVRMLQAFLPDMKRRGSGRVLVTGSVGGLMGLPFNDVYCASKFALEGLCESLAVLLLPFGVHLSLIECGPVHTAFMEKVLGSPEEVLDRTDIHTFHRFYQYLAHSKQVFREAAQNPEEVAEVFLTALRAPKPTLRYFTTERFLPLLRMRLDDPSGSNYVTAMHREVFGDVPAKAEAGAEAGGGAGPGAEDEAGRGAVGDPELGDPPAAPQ
Description: Inhibition of human placental 17beta-HSD1 assessed as conversion of [3H]estrone to [3H]17beta-estradiol at 1 uM. In a few lines: (§1)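 Cytosolic enzyme from human placenta, purified by ammonium sulfate precipitation, with NADH 500 µM. Incubated at 37 °C in 50 mM phosphate buffer with 20% glycerol and 1 mM EDTA, 1% DMSO final. Started with [3H]E1 (500 nM final) and stopped with HgCl2 after 10 min. Ether extraction, then HPLC with radioflow detection of E1/E2. Result is % inhibition = 100 − % conversion, from ≥3 independent experiments.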

Series [2] deals with T1, 17-beta-hydroxysteroid dehydrogenase type 1 (Homo sapiens). Description: Inhibition of human placental 17beta-HSD1 assessed as conversion of [3H]estrone to [3H]17beta-estradiol at 100 nM. In outline:
as §1

The target in series [3] is T2, 17-beta-hydroxysteroid dehydrogenase type 2 (Homo sapiens, UniProt P37059).
T2 sequence (P37059 whole entry): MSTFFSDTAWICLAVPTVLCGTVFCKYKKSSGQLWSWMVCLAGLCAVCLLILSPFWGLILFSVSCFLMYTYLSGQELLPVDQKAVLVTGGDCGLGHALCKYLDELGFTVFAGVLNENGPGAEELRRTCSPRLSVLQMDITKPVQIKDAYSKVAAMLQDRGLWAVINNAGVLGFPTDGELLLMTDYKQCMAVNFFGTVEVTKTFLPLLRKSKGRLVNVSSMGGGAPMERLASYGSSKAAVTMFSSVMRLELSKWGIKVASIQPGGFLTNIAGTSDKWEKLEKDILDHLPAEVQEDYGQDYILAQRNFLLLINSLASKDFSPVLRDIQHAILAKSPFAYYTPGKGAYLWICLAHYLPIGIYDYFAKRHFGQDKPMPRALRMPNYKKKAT
The series is described as follows: Inhibition of human placental 17beta-HSD2 assessed as conversion of [3H]17beta-estradiol to [3H]estrone. In a few lines:
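Human placental microsomal fraction incubated with NAD+ (1500 µM), test compound and unlabeled plus [3H]E2 (final 500 nM) for 20 min at 37 °C. The reaction was stopped with HgCl2 and extracted with ether. E1 and E2 were separated by HPLC with radioflow detection. Percent conversion was used to derive inhibition. Values are the mean of three determinations; IC50 was measured for selected compounds.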

Series [4] has as its target T3, 17-beta-hydroxysteroid dehydrogenase type 1 (Homo sapiens, UniProt P14061).
T3 sequence (P14061 whole entry): T1 sequence (whole entry)
The series is described as follows: Inhibition of human placental 17beta-HSD1 assessed as conversion of [3H]estrone to [3H]17beta-estradiol.

Series [5] has as its system Rattus norvegicus. Description: Tlast in Wistar rat at 10 mg/kg, po. The series is classed as ADME, organism-based. Details: dose 10 mg/kg, route oral. The following applies: in vivo. In outline: (§2)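 Four adult male Wistar rats per group given 10 mg/kg orally in labrasol/water (1:1), cassette dosing. Rats were jugular-cannulated under ketamine/xylazine and sampled freely moving at 1, 2, 3, 4, 6, 8, 10 and 24 h. Plasma stored at -20 °C and quantified by HPLC-MS/MS (ESI triple quadrupole).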

Series [6] deals with Rattus norvegicus. Description: Clast in Wistar rat at 10 mg/kg, po. The series is classed as ADME, organism-based. Details: dose 10 mg/kg, route oral. The following applies: in vivo. In a few lines: as §2
The nature of series [7]: AUC (0 to infinity) in Wistar rat at 10 mg/kg, po. In kind it is ADME, organism-based. Details: dose 10 mg/kg, route oral, time infinity. The following applies: plasma. In outline:
as §2

Series [8] can be described thus: Tmax in Wistar rat at 10 mg/kg, po. The series is classed as ADME, organism-based. On the set-up: dose 10 mg/kg, route oral. The following applies: in vivo. In a few lines:
as §2

Series [9] can be described thus: AUC (0 to tlast) in Wistar rat at 10 mg/kg, po. The series is classed as ADME, organism-based. Details: dose 10 mg/kg, route oral. The following applies: plasma. In outline:
as §2

The nature of series [10]: Stimulation of human […] cell proliferation at 100 nM after 8 days by MTT assay relative to 17-beta estradiol. The series is classed as functional. A general note: Tetrazolium dyes change colour on reduction, which living cells bring about.
A short description of series [11]: Cmax in Wistar rat at 10 mg/kg, po. In kind it is ADME, organism-based. Details: dose 10 mg/kg, route oral. The following applies: in vivo. In a few lines: as §2
A short description of series [12]: Terminal half life in Wistar rat at 10 mg/kg, po. The series is classed as ADME, organism-based. The following applies: in vivo. On the set-up: dose 10 mg/kg, route oral. In a few lines:
as §2

Series [13] concerns the target T4, 17-beta-hydroxysteroid dehydrogenase type 2 (Homo sapiens) (UniProt P37059).
T4 sequence (whole entry): T2 sequence (P37059 whole entry)
Description: Inhibition of human recombinant expressed in Sf9 cells 17beta-HSD2 assessed as conversion of [3H]17beta-estradiol to [3H]estrone at 1 uM. In a few lines:
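Microsomes from Sf9 cells infected with baculovirus. Incubated with 30 nM [3H]E2 and 1 mM NAD+ in 20 mM KH2PO4, pH 7.4, for 30 min at room temperature, with 1% DMSO. Stopped with 10% trichloroacetic acid. E1/E2 radioactivity used for conversion; inhibition = 100 − % conversion, from two independent experiments.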

In series [14] the test system is T47C. The series is described as follows: Stimulation of human […] cell proliferation at 0.1 nM after 8 days by MTT assay. The series is classed as functional, cell-based.

Turning to `N#Cc1cc(-c2cccc(O)c2)cc2ccc(O)cc12`, the inhibition in series [1] was 53%. Moreover, the inhibition result in series [2] was “inactive”.
Turning to `Oc1cccc(-c2ccc3c(Br)c(O)ccc3c2)c1`, the IC50 in series [3] stood at 639 nM; in series [4], 40 nM.
For the compound `Oc1cccc(-c2ccc3c(-c4ccccc4)c(O)ccc3c2)c1`, the tz in series [5] is 24 h. Also, the Cz in series [6] worked out at 115 ng/mL. The compound also returned an AUC(0-inf) in [7] of 12700 ng·h/mL. Besides, in [8], the Tmax amounted to 4 h. The IC50 in series [4] is 20 nM. The same compound displayed an AUC(0-t) in series [9] of 11700 ng·h/mL. The same compound gave an Activity in [10] of 39%. This compound registered a Cmax in [11] of 860 ng/mL. Also, the half-life in series [12] was 6 h.
In the case of `O=C(Nc1ncccn1)c1c(O)ccc2cc(-c3cccc(O)c3)ccc12`, the outcome in series [1] and in [2] was inactive.
For `CNC(=O)CCc1c(O)ccc2cc(-c3cccc(O)c3)ccc12`, in series [13], the inhibition is 36%.
For `C[C@]12CC[C@@H]3c4ccc(O)cc4CC[C@H]3[C@@H]1CC[C@@H]2O`, the outcome in series [14] was Active.
On to `Cc1nnc(NC(=O)c2c(O)ccc3cc(-c4cccc(O)c4)ccc23)s1`, for which the inhibition in series [1] was 73%.
As for `O=C(Nc1ccccn1)c1c(O)ccc2cc(-c3cccc(O)c3)ccc12`, the outcome in series [1] and in series [2] was inactive.
Regarding `Oc1cccc(-c2ccc3cc(O)ccc3c2)c1`, in [5], the tz turned out to be 24 h. This compound also had a Cz in series [6] of 159 ng/mL. The AUC(0-inf) in [7] amounted to 30700 ng·h/mL. Also, the Tmax in series [8] amounted to 6 h. For the same compound, in series [9], the AUC(0-t) was determined as 29700 ng·h/mL. In [10], the Activity is listed as 41%. In addition, in [11], the highest level (Cmax) was 2230 ng/mL. For the same compound, in [12], the half-life is 4 h.
Regarding `O=S(=O)(c1ccccc1)c1c(O)ccc2cc(-c3cccc(O)c3)ccc12`, in [1], the inhibition was 33%.
`Cc1ccc(S(=O)(=O)c2c(O)ccc3cc(-c4cccc(O)c4)ccc23)cc1`: the inhibition in series [1] was 75%.
For the compound `N#Cc1cc(O)cc2ccc(-c3cccc(O)c3)cc12`, the results for the inhibition in [1] and in [2] were 99% and 73%, respectively.
